How the values were obtained:
[1] = molecular target: Mitogen-activated protein kinase 14 (Homo sapiens) (UniProt Q16539); assay: Inhibition of p38alpha MAP kinase at 10 uM; set-up: scale not given: the % may be the effect or the level left
How it was run: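 Radiometric coupled assay. [γ-³²P]ATP and MAPKAP kinase-2 substrate then added, 10 min at 30 °C. Mixture spotted onto P81 phosphocellulose paper, washed with 0.75% phosphoric acid, bound radioactivity counted by liquid scintillation.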

[2] = molecular target: T1, TGF-beta receptor type-1 (Homo sapiens) (UniProt P36897); assay: Inhibition of human ALK5 activity in human HaCaT cells assessed as p3TP-luciferase reporter activity; assay type: cell-based
T1 sequence (whole entry): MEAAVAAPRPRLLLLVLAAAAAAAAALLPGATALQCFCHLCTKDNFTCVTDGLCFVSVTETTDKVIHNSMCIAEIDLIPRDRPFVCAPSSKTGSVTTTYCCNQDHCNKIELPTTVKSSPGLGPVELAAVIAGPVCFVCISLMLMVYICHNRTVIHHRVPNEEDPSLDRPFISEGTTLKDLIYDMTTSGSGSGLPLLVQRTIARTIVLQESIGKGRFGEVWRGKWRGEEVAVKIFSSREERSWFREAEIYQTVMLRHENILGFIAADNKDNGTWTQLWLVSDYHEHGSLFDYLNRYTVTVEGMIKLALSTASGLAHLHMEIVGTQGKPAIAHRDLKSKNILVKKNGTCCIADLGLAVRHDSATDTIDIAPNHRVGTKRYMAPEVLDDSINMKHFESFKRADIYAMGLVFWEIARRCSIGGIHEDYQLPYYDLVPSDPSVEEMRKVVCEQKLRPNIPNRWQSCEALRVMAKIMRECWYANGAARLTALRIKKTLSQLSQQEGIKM
How it was run: (§1)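 HaCaT cells seeded at 5 × 10⁴ per well; next day (about 90% confluent) transiently co-transfected with p3TP-Luc or ARE-Luc reporter plus β-galactosidase by lipofection. Inhibitors added 24 h post-transfection, 2 h before stimulation with 5 ng/mL TGF-β for 18–24 h. Luminescence of lysates read. Mean ± SD of three independent experiments run in triplicate, relative to DMSO vehicle control.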

[3] = molecular target: T1, TGF-beta receptor type-1 (Homo sapiens); assay: Inhibition of human ALK5 activity in human HaCaT cells assessed as ARE-luciferase reporter activity; assay type: cell-based; conditions: in the assay text read “p3TP-luciferase” for “ARE-luciferase”; how it was run: as §1

Mitogen-activated protein kinase 14 (Homo sapiens), sequence (Q16539 whole entry): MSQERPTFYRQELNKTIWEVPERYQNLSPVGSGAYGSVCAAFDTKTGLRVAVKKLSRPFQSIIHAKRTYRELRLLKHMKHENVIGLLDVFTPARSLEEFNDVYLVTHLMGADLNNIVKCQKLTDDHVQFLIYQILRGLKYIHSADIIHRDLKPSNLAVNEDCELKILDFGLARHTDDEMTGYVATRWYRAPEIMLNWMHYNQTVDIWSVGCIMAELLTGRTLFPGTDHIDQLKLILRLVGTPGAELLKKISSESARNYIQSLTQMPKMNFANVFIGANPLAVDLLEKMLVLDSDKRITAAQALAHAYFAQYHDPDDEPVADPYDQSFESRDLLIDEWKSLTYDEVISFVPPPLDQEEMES

Row | Structure (SMILES) | Activity [1] | Activity [2] | Activity [3]
1 | CC(C)c1cccc(-c2[nH]c(Cc3ccc(S(N)(=O)=O)cc3)nc2-c2ccc3nccnc3c2)n1 | 98% |  | 
2 | NS(=O)(=O)c1ccc(Cc2nc(-c3ccc4nccnc4c3)c(-c3ccccn3)[nH]2)cc1 | 95% |  | 
3 | NC(=O)c1ccc(-c2nc(-c3ccccn3)c(-c3ccc4c(c3)OCO4)[nH]2)cc1 | 49% |  | 
4 | CCCCc1cccc(-c2[nH]c(CCc3ccc(S(N)(=O)=O)cc3)nc2-c2ccc3nccnc3c2)n1 | 97% |  | 
5 | CC(C)c1cccc(-c2[nH]c(CCc3ccc(S(N)(=O)=O)cc3)nc2-c2ccc3nccnc3c2)n1 | 105% |  | 
6 | CCCc1cccc(-c2[nH]c(Cc3ccc(S(N)(=O)=O)cc3)nc2-c2ccc3nccnc3c2)n1 | 105% |  | 
7 | Cc1cccc(-c2[nH]c(Cc3ccc(S(N)(=O)=O)cc3)nc2-c2ccc3nccnc3c2)n1 | 89% | Dose-dependent effect | Dose-dependent effect
8 | CCCCc1cccc(-c2[nH]c(Cc3ccc(S(N)(=O)=O)cc3)nc2-c2ccc3nccnc3c2)n1 | 104% |  | 
9 | Cc1cccc(-c2[nH]c(CCc3ccc(S(N)(=O)=O)cc3)nc2-c2ccc3nccnc3c2)n1 | 91% |  | 
10 | CCc1cccc(-c2[nH]c(Cc3ccc(S(N)(=O)=O)cc3)nc2-c2ccc3nccnc3c2)n1 | 92% | Dose-dependent effect | Dose-dependent effect
11 | CCCc1cccc(-c2[nH]c(CCc3ccc(S(N)(=O)=O)cc3)nc2-c2ccc3nccnc3c2)n1 | 103% |  | 
12 | NS(=O)(=O)c1ccc(CCc2nc(-c3ccc4nccnc4c3)c(-c3ccccn3)[nH]2)cc1 | 97% |  | 
13 | CCc1cccc(-c2[nH]c(CCc3ccc(S(N)(=O)=O)cc3)nc2-c2ccc3nccnc3c2)n1 | 96% |  | 

Reference: ChEMBL document CHEMBL1153849, “Synthesis and biological evaluation of benzenesulfonamide-substituted 4-(6-alkylpyridin-2-yl)-5-(quinoxalin-6-yl)imidazoles as transforming growth factor-beta type 1 receptor kinase inhibitors” (Eur J Med Chem, 2009)
